{
  "source": "ChEMBL document CHEMBL4387744",
  "about": "“Discovery of conolidine derivative DS39201083 as a potent novel analgesic without mu opioid agonist activity” (Bioorg Med Chem Lett, 2019)",
  "key": {"Mus musculus [1]": {"tested_on": "Mus musculus", "assay": "Analgesic activity in Slc:ddY mouse assessed as inhibition of acetic acid-induced writhings at 30 mg/kg, po relative to control", "assay_type": "functional", "outline": "(§1)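 Acetic acid-induced writhing in Slc:ddY mice after oral dosing. Read-out is reduction (% inhibition) of writhing behaviour. ED50 calculated from the dose-response curve of analgesic activity at 10, 30 and 100 mpk.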"}, "[2]": {"assay": "Distribution coefficient between 1-octanol and phosphate buffer, logD of the compound in pH 7.4 buffer", "assay_type": "physicochemical", "settings": "1-octanol/phosphate buffer", "outline": "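Log D measured as partitioning between 1-octanol and phosphate-buffered saline at pH 7.4.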"}, "Mus musculus [3]": {"species_on_record": "Mus musculus", "assay": "Analgesic activity in Slc:ddY mouse assessed as inhibition of acetic acid-induced writhings", "assay_type": "functional", "outline": "as §1"}, "Mus musculus [4]": {"tested_on": "Mus musculus", "assay": "Analgesic activity in Slc:ddY mouse assessed as reduction in sum of the time spent in paw licking or biting responses during phase 1 at 30 mg/kg, po dosed 30 mins before formalin injection by formalin test relative to control", "assay_type": "functional", "outline": "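Formalin test in Slc:ddY mice (n = 8). Compound given p.o. at 30 mg/kg; 30 min later 3.5% formalin (20 μL) injected into the hind paw pad. Read-out is the reduction in summed paw licking and biting time over the first 10 min after injection (initial phase).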"}, "Mu-type opioid receptor [5]": {"target": "T1, Mu-type opioid receptor (Homo sapiens, UniProt P35372)", "T1 sequence (P35372 whole entry)": "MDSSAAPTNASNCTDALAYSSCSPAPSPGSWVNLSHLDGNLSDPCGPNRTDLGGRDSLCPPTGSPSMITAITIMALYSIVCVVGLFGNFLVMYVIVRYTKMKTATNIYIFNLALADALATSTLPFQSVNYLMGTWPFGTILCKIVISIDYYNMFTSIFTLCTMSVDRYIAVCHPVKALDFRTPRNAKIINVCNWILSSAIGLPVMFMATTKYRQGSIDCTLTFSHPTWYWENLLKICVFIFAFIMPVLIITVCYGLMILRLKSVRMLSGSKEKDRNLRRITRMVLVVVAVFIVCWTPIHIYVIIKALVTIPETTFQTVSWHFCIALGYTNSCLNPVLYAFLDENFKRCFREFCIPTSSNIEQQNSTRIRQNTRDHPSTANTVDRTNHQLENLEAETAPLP", "assay": "Displacement of [3H]-diprenorphine from MOR (unknown origin)", "assay_type": "ADME"}, "Mu-type opioid receptor [6]": {"target": "T1, Mu-type opioid receptor", "assay": "Agonist activity at human mu opioid receptor expressed in CHO cells by cAMP assay", "assay_type": "cell-based", "outline": "(§2)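 Human MOR expressed in CHO cells; cAMP read-out. EC50 derived from the cAMP response.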"}, "Mu-type opioid receptor [7]": {"target": "T1, Mu-type opioid receptor", "assay": "Agonist activity at human mu opioid receptor expressed in CHO cells by cAMP assay relative to DAMGO", "assay_type": "cell-based", "outline": "as §2"}, "[8]": {"assay": "AUC in ddY mouse 10 mg/kg, po", "assay_type": "ADME, organism-based", "settings": "in vivo", "outline": "(§3)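 Plasma pharmacokinetics in ddY mice after a single oral dose of 10 mg/kg, given as a 0.5 w/v% methylcellulose suspension. Reported values are the average of three.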"}, "[9]": {"assay": "Cmax in ddY mouse 10 mg/kg, po", "assay_type": "ADME, organism-based", "parameters": "dose 10 mg/kg, route oral", "settings": "in vivo", "outline": "as §3"}, "[10]": {"assay": "Half life in ddY mouse 10 mg/kg, po", "assay_type": "ADME, organism-based", "settings": "in vivo", "outline": "as §3"}, "Mus musculus [11]": {"tested_on": "Mus musculus", "assay": "Analgesic activity in Slc:ddY mouse assessed as inhibition of acetic acid-induced writhings at 3 mg/kg, po relative to control", "assay_type": "functional"}, "Mus musculus [12]": {"tested_on": "Mus musculus", "assay": "Analgesic activity in Slc:ddY mouse assessed as inhibition of acetic acid-induced writhings at 10 mg/kg, po relative to control", "assay_type": "functional", "outline": "as §1"}},
  "data": [
    {"smiles": "C/C=C1/CN2CC[C@H]1C(=O)c1[nH]c3ccccc3c1C2.O=S(=O)(O)O", "values": [
      {"measurement": "inhibition in vivo at 30 mg/kg", "setting": "Mus musculus [1]", "value": 49, "unit": "%"},
      {"measurement": "logD", "setting": "[2]", "value": 2.8},
      {"measurement": "ED50", "setting": "Mus musculus [3]", "value": 32, "unit": "mg/kg"},
      {"measurement": "inhibition in vivo at 30 mg/kg", "setting": "Mus musculus [4]", "value": 43, "unit": "%"},
      {"measurement": "IC50", "setting": "Mu-type opioid receptor [5]", "value": 70, "unit": "µM"},
      {"measurement": "EC50", "setting": "Mu-type opioid receptor [6]", "value": "> 100", "unit": "µM"},
      {"measurement": "Emax", "setting": "Mu-type opioid receptor [7]", "value": 13, "unit": "%"}
    ]},
    {"smiles": "CCC12CCN(CC1)Cc1c([nH]c3ccccc13)C2=O.O=S(=O)(O)O", "values": [
      {"measurement": "inhibition in vivo at 30 mg/kg", "setting": "Mus musculus [1]", "value": 48, "unit": "%"},
      {"measurement": "logD", "setting": "[2]", "value": 3},
      {"measurement": "AUC", "setting": "[8]", "value": 1.02, "unit": "µM·h"},
      {"measurement": "Cmax", "setting": "[9]", "value": 710, "unit": "nM"},
      {"measurement": "half-life", "setting": "[10]", "value": 1.28, "unit": "h"}
    ]},
    {"smiles": "O=C1c2[nH]c3ccccc3c2CN2CCC1CC2", "values": [
      {"measurement": "inhibition in vivo at 30 mg/kg", "setting": "Mus musculus [1]", "value": 73, "unit": "%"},
      {"measurement": "logD", "setting": "[2]", "value": 1.8},
      {"measurement": "AUC", "setting": "[8]", "value": 2.26, "unit": "µM·h"},
      {"measurement": "Cmax", "setting": "[9]", "value": 1160, "unit": "nM"},
      {"measurement": "half-life", "setting": "[10]", "value": 1.17, "unit": "h"},
      {"measurement": "ED50", "setting": "Mus musculus [3]", "value": 11, "unit": "mg/kg"},
      {"measurement": "IC50", "setting": "Mu-type opioid receptor [5]", "value": "> 100", "unit": "µM"},
      {"measurement": "EC50", "setting": "Mu-type opioid receptor [6]", "value": "> 100", "unit": "µM"},
      {"measurement": "Emax", "setting": "Mu-type opioid receptor [7]", "value": 13, "unit": "%"}
    ]},
    {"smiles": "CC12CCN(CC1)Cc1c([nH]c3ccccc13)C2=O.O=S(=O)(O)O", "values": [
      {"measurement": "inhibition in vivo at 30 mg/kg", "setting": "Mus musculus [1]", "value": "90 to 94", "unit": "%"},
      {"measurement": "logD", "setting": "[2]", "value": 2.5},
      {"measurement": "AUC", "setting": "[8]", "value": 3.21, "unit": "µM·h"},
      {"measurement": "Cmax", "setting": "[9]", "value": 1250, "unit": "nM"},
      {"measurement": "half-life", "setting": "[10]", "value": 2.33, "unit": "h"},
      {"measurement": "ED50", "setting": "Mus musculus [3]", "value": 7.8, "unit": "mg/kg"},
      {"measurement": "inhibition in vivo at 30 mg/kg", "setting": "Mus musculus [4]", "value": 92, "unit": "%"},
      {"measurement": "IC50", "setting": "Mu-type opioid receptor [5]", "value": 71, "unit": "µM"},
      {"measurement": "EC50", "setting": "Mu-type opioid receptor [6]", "value": "> 100", "unit": "µM"},
      {"measurement": "Emax", "setting": "Mu-type opioid receptor [7]", "value": 12, "unit": "%"},
      {"measurement": "inhibition in vivo at 3 mg/kg", "setting": "Mus musculus [11]", "value": 23, "unit": "%"},
      {"measurement": "inhibition in vivo at 10 mg/kg", "setting": "Mus musculus [12]", "value": 52, "unit": "%"}
    ]},
    {"smiles": "CCC1CN2CCC1C(=O)c1[nH]c3ccccc3c1C2", "note": "(mixture of isomers)", "values": [
      {"measurement": "inhibition in vivo at 30 mg/kg", "setting": "Mus musculus [1]", "value": 50, "unit": "%"}
    ]},
    {"smiles": "C/C=C1/CN2CCC1C(=O)c1[nH]c3c(OC)cccc3c1C2", "note": "(racemic)", "values": [
      {"measurement": "inhibition in vivo at 30 mg/kg", "setting": "Mus musculus [1]", "value": 34, "unit": "%"},
      {"measurement": "logD", "setting": "[2]", "value": 3.3}
    ]},
    {"smiles": "C/C=C1/CN2CCC1C(=O)c1[nH]c3ccccc3c1C2", "note": "(racemic)", "values": [
      {"measurement": "inhibition in vivo at 30 mg/kg", "setting": "Mus musculus [1]", "value": 49, "unit": "%"}
    ]},
    {"smiles": "C/C=C1/CN2CCC1C(=O)c1c(c3ccccc3n1C)C2", "note": "(racemic)", "values": [
      {"measurement": "inhibition in vivo at 30 mg/kg", "setting": "Mus musculus [1]", "value": 30, "unit": "%"},
      {"measurement": "logD", "setting": "[2]", "value": 3.5}
    ]},
    {"smiles": "C/C=C1/CN2CCC1C(=O)c1[nH]c3cccc(OC)c3c1C2", "note": "(racemic)", "values": [
      {"measurement": "inhibition in vivo at 30 mg/kg", "setting": "Mus musculus [1]", "value": 42, "unit": "%"},
      {"measurement": "logD", "setting": "[2]", "value": 3.4}
    ]},
    {"smiles": "C/C=C1/CN2CCC1C(=O)c1[nH]c3ccc(OC)cc3c1C2", "note": "(racemic)", "values": [
      {"measurement": "inhibition in vivo at 30 mg/kg", "setting": "Mus musculus [1]", "value": 3, "unit": "%"},
      {"measurement": "logD", "setting": "[2]", "value": 3.1}
    ]},
    {"smiles": "C/C=C1\\CN2CCC1C(=O)c1[nH]c3ccccc3c1C2", "note": "(racemic)", "values": [
      {"measurement": "inhibition in vivo at 30 mg/kg", "setting": "Mus musculus [1]", "value": 18, "unit": "%"},
      {"measurement": "logD", "setting": "[2]", "value": 3.3}
    ]},
    {"smiles": "C/C=C1/CN2CCC1C(=O)c1[nH]c3cc(OC)ccc3c1C2", "note": "(racemic)", "values": [
      {"measurement": "inhibition in vivo at 30 mg/kg", "setting": "Mus musculus [1]", "value": 31, "unit": "%"},
      {"measurement": "logD", "setting": "[2]", "value": 3.1}
    ]},
    {"smiles": "CC/C=C1/CN2CCC1C(=O)c1[nH]c3ccccc3c1C2", "note": "(racemic)", "values": [
      {"measurement": "inhibition in vivo at 30 mg/kg", "setting": "Mus musculus [1]", "value": 0, "unit": "%"}
    ]}
  ]
}
